Published values of several laboratories.
Each line is one published result; the experiments were not run side by side.
ABCG2: Broad substrate specificity ATP-binding cassette transporter ABCG2 (ABCG2, Homo sapiens, UniProt Q9UNQ0)

| Compound | target or system | test | system | conditions | measurement | value |
| --- | --- | --- | --- | --- | --- | --- |
| CCc1cc(C(=O)NC)c2nccc(N3CCc4c(cc(Cn5ccnc5)cc4-c4cn(C)nc4C(F)(F)F)C3=O)c2c1 | – | – | male Sprague-Dawley rat, plasma | intravenous, 3 mg/kg | half-life | 48 min |
| C=CC1(C)CC(OC(=O)CSCCCCCN(C)C)C2(C)C(C)CCC3(CCC(=O)C32)C(C)C1O (stereo not shown) | K562 | cell growth or viability | – | – | IC50 | 9.67 µM |
| O=C(O)CSc1nnc(Br)n1-c1ccc(C2CC2)c2ccccc12 | ABCG2 | transporter uptake, inhibitor | Caco-2 | 100 µM, 2 h | inhibition | 38% |
| O=C(O)c1cc(Br)c(O)c(Br)c1 | K562 | cell growth or viability | – | – | IC50 | > 432 µM |
| CCOC(=O)[C@@]12C[C@@H]1[C@@H](n1ccc3c(NC)nc(C#Cc4ccc(Cl)s4)nc31)[C@H](O)[C@@H]2O | – | – | male Sprague-Dawley rat, plasma | oral, 3 mg/kg, 8 h | concentration | 3.68 ng/mL |
| Cc1cc2cc(O)cc(O)c2c(=O)o1 | K562 | cell growth or viability | – | – | IC50 | 19 µM |
| CCc1cc(-c2noc(-c3cc(OC)nc(C4CCCC4)c3)n2)cc(C)c1OC[C@@H](O)CO | – | – | Wistar rat, plasma | oral, 1 mg/kg, 6 h, single dose | concentration | 41.1 ng/mL |
| Cc1noc(C)c1Cn1cc(N2C(=O)CN(Cc3cccc(O)c3)C2=O)cn1 | – | – | male Sprague-Dawley rat, plasma | oral, 100 mg/kg, 15 min | concentration | 26.7 ng/mL |
| CN1CCN=C1c1ccc(NC(=O)c2ccc(C(=O)Nc3ccc(C4=NCCN4C)cc3)cc2)cc1 | K562 | cell growth or viability | – | – | IC50 | 171 µM |
| CO[C@H](C(=O)N1Cc2c(-c3ccc(C(=O)N4CCCc5ccccc54)cc3)cnn2C[C@H]1C(C)C)c1ccccc1 (single isomer, unassigned) | ABCG2 | – | dog, MDCK-MDR1 | – | Papp B→A | 8.4 ×10⁻⁶ cm/s |
| COc1ccc2c(=O)n(C)c(-c3ccccc3)nc2c1 | – | – | male Sprague-Dawley rat, lung | oral, 30 mg/kg, 15 min, single dose | concentration | 15.3 ng/g |
| CO[C@H](C(=O)N1Cc2c(-c3ccc(C(=O)N4CCCc5ccccc54)cc3)cnn2C[C@H]1C(C)C)c1cnn(C)c1 (single isomer, unassigned) | ABCG2 | – | dog, MDCK-MDR1 | – | Papp B→A | 26.1 ×10⁻⁶ cm/s |
| CCC1(C)CC(OC(=O)CSc2nnc(N)[nH]2)C2(C)C(C)CCC3(CCC(=O)C32)C(C)C1O (stereo not shown) | K562 | cell growth or viability | – | – | IC50 | 21.3 µM |
| C[C@H](C(=O)N1Cc2c(-c3ccc(C(=O)N4CCCc5ccccc54)cc3)cnn2C[C@@H]1C)c1ccccc1 | ABCG2 | – | dog, MDCK-MDR1 | – | Papp B→A | 13.4 ×10⁻⁶ cm/s |
| COc1cc(/C=N\NC(=O)c2ccc(Br)cc2)ccc1OC(=O)c1cccs1 | K562 | cell growth or viability | – | – | IC50 | 32.4 µM |
| CO[C@H](C(=O)N1Cc2c(-c3ccc(C(=O)N4CCCc5ccccc54)cn3)cnn2C[C@H]1C(C)C)c1cnn(C)c1 (single isomer, unassigned) | ABCG2 | – | dog, MDCK-MDR1 | – | Papp B→A | 30.6 ×10⁻⁶ cm/s |
| C/C(O)=C(\C#N)C(=O)Nc1ccc(C(F)(F)F)cc1 | ABCG2 | – | Caco-2 | 1 µM, 2 h, pH 7.4 | efflux ratio | 6.06 |
| CC(C)[C@@H]1Cn2ncc(-c3ccc(C(=O)N4CCCc5ccccc54)cc3)c2CN1C(=O)Cc1ccccc1 | ABCG2 | – | dog, MDCK-MDR1 | – | Papp B→A | 5.2 ×10⁻⁶ cm/s |
| COc1cccc(-c2n[nH]c(SCc3ccccn3)n2)c1OC | – | – | female Sprague-Dawley rat, plasma | intravenous, 1 mg/kg, 8 h, single dose | concentration | 24.7 ng/mL |
